Columns and labels:
Plasmodium falciparum = assay: Antiplasmodial activity against chloroquine-sensitive ring-stage Plasmodium falciparum 3D7 assessed as [3H]hypoxanthine incorporation after 48 hrs by liquid scintillation counter; type: functional, organism-based
How it was run: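 Ring-stage 3D7-infected erythrocytes at 0.5% parasitemia, 2.5% hematocrit, in triplicate wells with serial compound dilutions. After 48 h under standard culture conditions, 0.5 µCi [3H]-hypoxanthine was added per well and culture continued a further 24 h. Harvested cells counted by scintillation. Inhibition was taken against matched 0.5% DMSO controls. IC50 was obtained by linear interpolation, as the mean of two independent triplicate experiments.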

[1] = Cytotoxicity against human NFF assessed as growth inhibition at 100 uM after 3 days by sulforhodamine B assay; type: cell-based; details: NFF cells, read-out: GI
[2] = Cytotoxicity against human NFF assessed as growth inhibition at 50 uM after 3 days by sulforhodamine B assay; type: cell-based; details: NFF cells, read-out: GI
NFF = assay: Cytotoxicity against human NFF assessed as growth inhibition after 3 days by sulforhodamine B assay; type: cell-based; details: 72 h
How it was run: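 NFF cells were kept in log phase in RPMI 1640 with 10% FCS and 1% streptomycin at 37 °C, 5% CO2. They were seeded at 3000/well and grown 24 h before treatment. Compounds went in as DMSO solutions diluted in medium, with DMSO ≤1% and DMSO-matched controls. After 3 days cells were PBS-washed and fixed in methylated spirits. Total protein was measured by sulforhodamine B, in triplicate across three independent experiments.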

SMILES	IC50 (Plasmodium falciparum)	inhibition at 72 h, 100 µM [1]	inhibition at 72 h, 50 µM [2]	IC50 (NFF)
COc1ccc(/C=C/[C@@H]2c3c(OC)cccc3O[C@]3(c4ccc(OC)cc4)Oc4cccc(OC)c4C[C@H]23)cc1	8.2 µM	54.6%		
COc1cc(OC)c2c(c1OC)O[C@@H](c1ccccc1)[C@H]1[C@@H]2Oc2c(OC)c(OC)cc(OC)c2[C@@H]1/C=C/c1ccccc1 (relative stereo)	3.9 µM		46.9%	
COc1ccc2c(c1)C[C@@H]1[C@H](/C=C/c3ccc(C)cc3)c3cc(OC)ccc3O[C@]1(c1ccc(C)cc1)O2	8.9 µM	40%		
COc1cccc2c1C[C@@H]1[C@H](/C=C/c3ccc(Br)cc3)c3c(OC)cccc3O[C@]1(c1ccc(Br)cc1)O2	39.8 µM	38%		
COc1ccc2c(c1)C[C@@H]1[C@H](/C=C/c3ccccc3)c3cc(OC)ccc3O[C@]1(c1ccccc1)O2	10.2 µM	51.4%		
CCN(CC)CCCC(C)Nc1ccnc2cc(Cl)ccc12 (stereo unspecified) [CHLOROQUINE]				34 µM
COc1cccc2c1C[C@@H]1[C@H](/C=C/c3ccc(Cl)cc3)c3c(OC)cccc3O[C@]1(c1ccc(Cl)cc1)O2	8.3 µM	83.6%		
COc1ccc2c(c1)C[C@@H]1[C@H](/C=C/c3ccc(Br)cc3)c3cc(OC)ccc3O[C@]1(c1ccc(Br)cc1)O2	17.2 µM	51%		
COc1cccc2c1C[C@@H]1[C@H](/C=C/c3ccc(C)cc3)c3c(OC)cccc3O[C@]1(c1ccc(C)cc1)O2	6.8 µM	60.1%		
COc1ccc2c(c1)C[C@@H]1[C@H](/C=C/c3ccc(Cl)cc3)c3cc(OC)ccc3O[C@]1(c1ccc(Cl)cc1)O2	35.6 µM	40.4%		
COc1cccc2c1C[C@@H]1[C@H](/C=C/c3ccccc3)c3c(OC)cccc3O[C@]1(c1ccccc1)O2	17.3 µM	48.6%		
